# Only some compounds are listed: those with a hit (about 2.4% of all), similar ones and a draw of the others.
# OPRM1-OPRD1 inv = inverse agonist of human OPRM1-OPRD1 heterodimerization; P35372+P41143; cell-based MOR-DOR heterodimer luminescence, inverse agonism; inhibition, % at 9.3 µM; 340,000 tested, 0.21% active; in the data active = inhibition above about 22%, passing the limit was not always enough;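 also: 0% = cells with DMSO and 100% = wells without cells with DMSO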
# MC4R ag barr = human MC4R agonism via beta-arrestin. U2OS MC4R beta-arrestin complementation, luminescence; percent of melanotan II response, DMSO zero. activation, % at 8.9 µM. 360,000 tested, 0.98% active. AID 540308;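 active = activation above a per-plate cutoff, the mean activation of sample wells on that plate plus 3 SD, cut at about 8% in these data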
# Target sequence (P32245 whole entry, looked up): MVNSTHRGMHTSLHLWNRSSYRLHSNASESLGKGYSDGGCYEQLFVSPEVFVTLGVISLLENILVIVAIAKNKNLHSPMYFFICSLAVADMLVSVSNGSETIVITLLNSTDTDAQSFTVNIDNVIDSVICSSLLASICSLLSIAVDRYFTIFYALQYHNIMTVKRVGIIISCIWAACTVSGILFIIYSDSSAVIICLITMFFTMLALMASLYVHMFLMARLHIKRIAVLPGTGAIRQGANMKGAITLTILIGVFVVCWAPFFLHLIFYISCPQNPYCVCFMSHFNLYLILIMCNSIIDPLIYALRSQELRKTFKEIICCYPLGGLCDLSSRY
# MOR-DOR ag = agonists of human mu-delta opioid receptor heterodimerization | cells, OPRM1-OPRD1 heterodimerization, luminescence | activation, % at 9.3 µM | 340,000 tested, 0.3% active; in the data active = activation above about 18%;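 also: 0% = vehicle-treated cells and 100% = reference agonist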
# HTR5A inv ag = counter-screen for OPRM1-OPRD1 inverse agonists: human HTR5A inverse agonism; P47898; HTR5A cell line, luminescence; 340,000 tested, 0.083% active; inhibition, % at 9.3 µM; in the data active = inhibition mostly above about 23%, no sharp cut-off; inactive = mostly below about 18%;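 also: 0% = cells with DMSO and 100% = no-cell wells with DMSO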
# MC4R antagonist = antagonists of human melanocortin 4 receptor (MC4R). P32245. MC4R-expressing cells, MTII-stimulated cAMP, LANCE TR-FRET. inhibition, % at 6.5 µM. 360,000 tested, 0.48% active. AID 540295;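 active = inhibition above its plate's cutoff, the mean of tested wells on that plate plus 3 SD, cut at about 29% in these data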;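 also: 0% = Melanotan II alone and 100% = Melanotan II plus saturating MCL0020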
#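 Assay system: U2OS-MC4R stable cell line; Also added: Melanotan II; Technique: Eu-cAMP/anti-cAMP TR-FRET, emission 671 nm; Times: 30-min compound, 1-h challenge, 1-h detection, room temperature.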
# HTR5A ag ctr = counter-screen for OPRM1-OPRD1 agonists: human HTR5A agonism. P47898. HTR5A agonist assay, luminescence, cell-based. activation, % at 9.3 µM. 340,000 tested, 0.61% active. AID 504692; in the data active = activation mostly above about 9.5%, no sharp cut-off; inactive = mostly below about 7.6%;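 also: 0% = cells with vehicle only and 100% = reference agonist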
# OPRM1-D1 inv cf = confirmation of human OPRM1-OPRD1 heterodimerization inverse agonists; shares compounds with OPRM1-OPRD1 inv; cells expressing OPRM1/OPRD1 heterodimer, luminescence; inhibition, % at 9.3 µM; 580 tested, 20% active; in the data active = inhibition above about 32%;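 also: 0% = cells with DMSO and 100% = wells lacking cells with DMSO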
# HTR5A inv ctr2 = counter-screen for OPRM1-OPRD1 inverse agonists: human HTR5A inverse agonism. HTR5A-expressing cells, luminescence. shares compounds with OPRM1-OPRD1 inv. 580 tested, under 10 active. inhibition, % at 9.3 µM. AID 504914; call rule not given here;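 also: 0% = cells with DMSO and 100% = no-cell wells with DMSO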
# An asterisk follows results filed as active; i = inactive; . = no result given.
SMILES,OPRM1-OPRD1 inv,MC4R ag barr,MOR-DOR ag,HTR5A inv ag,MC4R antagonist,HTR5A ag ctr,OPRM1-D1 inv cf,HTR5A inv ctr2
Cc1sc(NC(=O)CSc2nnc(COc3ccccc3)n2C)c(C#N)c1C,-82,7,13,-9,12,3,.,.
COc1ccc(CNC(=O)Cc2cccs2)cc1,6,-1,-1,-3,11,-2,.,.
Cc1cc(-n2nc3ccccc3n2)c(O)c([N+](=O)[O-])c1,26*,-1,-5,5,0,7,-17,19
CC1(C)C(=O)Nc2ccccc2N1C(=O)COC(=O)CNS(=O)(=O)c1ccc(Br)cc1Cl,1,-2,0,-4,11,2,.,.
O=C(CN1C(=O)C2C3C=CC(C3)C2C1=O)OCC(=O)c1ccc(Cl)c([N+](=O)[O-])c1 (stereo not drawn),78*,-5,-14,21,8,-8,84*,19
Cc1ccc2c(c1)C(=O)C(=O)N2CC(=O)Nc1ccccc1NC(=O)c1ccccn1,47*,-3,-9,2,-18,-1,i,-5
CCOC(=O)c1ccc(-n2c(N)c(C(=O)NCc3ccco3)sc2=S)cc1,30*,-3,-5,11,1,-2,-290,-60
CCc1nnc(NC(=O)CSc2ncnc3c2cnn3-c2ccc(OC)cc2)s1,3,1,0,0,18,-3,.,.
COc1ccc(-c2coc3c(C(=O)NCC4CC4)cccc23)c(C)c1,.,3,.,.,2,.,.,.
Cc1ccc(C(=O)COC(=O)CCN2C(=O)C3C4CCC(C4)C3C2=O)cc1[N+](=O)[O-] (stereo not drawn),55*,-3,-10,21,0,-6,48*,21
NNc1nc(-c2ccccc2)cc(-c2ccc(Br)cc2)n1,70*,3,-14,-18,0,-11,78*,25
Cc1cccc(OCC(=O)Nc2nonc2NC(=O)COc2cccc(C)c2)c1,-8,0,2,6,3,1,.,.
COc1ccc(-c2nc(-c3cccs3)c(-c3cccs3)[nH]2)cc1OC,30*,1,-5,7,2,0,i,4
COc1ccc(N=C2C(=O)Nc3c(C)cccc32)cc1,62*,-1,-11,25,8,-7,51*,24
Cn1cnc([N+](=O)[O-])c1Sc1ncccc1N,46*,0,-9,29*,-4,-12,-4,17
O=C1Nc2ccccc2C1=Nc1ccc(-c2nnc3n2CCCCC3)cc1,35*,-2,-7,6,-3,-2,40*,3
CNC(=S)NNC(=O)c1sc2cc(C(F)(F)F)cnc2c1-c1ccccn1,31*,-5,-6,18,1,-7,4,4
CCN(CC)S(=O)(=O)c1cccc(C(=O)N[C@H](C(=O)Nc2nc3ccc(F)cc3s2)C(C)C)c1,-17,-2,3,-6,10,2,.,.
Cc1ccc2c(c1)C(=O)C(=O)N2c1ccc(Cl)cc1,58*,-2,-10,24,16,1,14,-3
Cc1cccc(N2C(=O)C(O)=C(C(=O)c3cccs3)C2c2ccc(Cl)cc2)n1 (stereo not drawn),15,-1,-3,-27,6,2,.,.
CCC(OC(=O)CN1C(=O)C(=O)c2ccccc21)C(=O)Nc1ccccc1OC (stereo not drawn),49*,-3,-6,23*,-20,-8,3,-7
Cc1ccc(C)c(S(=O)(=O)N=Nc2c(O)[nH]c3ccccc23)c1,46*,-2,-8,23,13,-8,19,9
O=CN1Cc2[nH]c3ccccc3c2N(c2ccc(Cl)cc2)C1=O,44*,-1,-9,-8,0,3,16,-3
Cc1cccc(NC(=O)CSCC(=O)Nc2cc(Cl)ccc2N2CCN(C)CC2)c1,8,-2,-1,-2,5,7,.,.
O=C1/C(=C/c2ccccc2)Nc2ccccc21,36*,1,-7,4,-4,-6,-25,-10
SMILES,OPRM1-OPRD1 inv,MC4R ag barr,MOR-DOR ag,HTR5A inv ag,MC4R antagonist,HTR5A ag ctr,OPRM1-D1 inv cf,HTR5A inv ctr2
CNC(=S)N1CCc2cc(OC)c(OC)cc2C1,4,-2,-1,20,5,-5,.,.
CCCc1ccc2oc(C(=O)N3CCC(C(N)=O)(N4CCCCC4)CC3)c(C)c2c1,14,-2,-3,7,9,0,.,.
CC1=C(C)CC2C(C1)C(=O)c1ccc(Br)cc1S2(=O)=O (stereo not drawn),58*,-3,-10,-15,17,5,56*,4
C[C@@H](NC(=O)c1nc[nH]c1C(=O)OCc1ccccc1)c1ccccc1,-12,2,2,6,0,-2,.,.
O=C(CC1(O)C(=O)Nc2ccccc21)c1ccccc1O (stereo not drawn),50*,0,-9,-1,2,-5,24,7
COC(=O)C1CCc2c(ccc3c2CCCC3)C1=O (stereo not drawn),12,-3,-2,5,-1,-1,.,.
Cc1ccc(N=C2C(=O)Nc3c(C)cccc32)cc1,55*,0,-11,14,9,-4,32*,9
ON1C(c2ccc(Cl)cc2Cl)N(O)[C@H]2CCCC[C@H]21 (stereo partly drawn),63*,0,-11,7,5,-3,i,0
O=C(CC1(O)C(=O)Nc2ccccc21)c1cccnc1 (stereo not drawn),52*,1,-9,5,-3,0,-41,-3
COc1ccccc1/C=C(/C(=O)OCC(=O)Nc1cc(C)ccc1C)c1ccccc1,-23,5,4,-2,4,1,.,.
CCOC(=O)c1c(NC(=O)c2ccccc2Cl)sc2c1CCc1ccccc1-2,-8,-2,2,12,16,1,.,.
CN1C(=O)/C(=C/c2ccc(O)c([N+](=O)[O-])c2)N(C)C1=S,33*,-5,-6,11,-7,5,8,19
O=c1c2ccccc2nc(SCc2ccccc2)n1Cc1ccco1,-4,-1,1,-8,0,3,.,.
Nc1c(N(Cc2ccccc2)C(=O)COc2ccc(F)cc2)c(=O)[nH]c(=O)n1Cc1ccccc1,-1,-3,0,5,9,5,.,.
COc1cc(NC(=O)c2cc3ccccc3cc2O)c(OC)cc1Cl,-10,5,2,-7,19,2,.,.

# From PubChem BioAssay
